Fewer inactive variants are shown than the library holds.
B1: tRNA (parent)
chain: GUUCCGUUGGCGUAAUGGUAACGCGUCUCCCUCCUAAGGAGAAGACUGCGGGUUCGAGUCCCGUACGGAACG

Variants of: B1
Test: yeast fitness relative to wild type (ratio to wild type); higher = fitter; tRNA-Arg(CCU), competitive growth, 37 C, YPD
Method in brief: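 Gene amplicons from the start population and from each of six end populations were read by 100-nucleotide paired-end sequencing. Those end populations came from pooled Saccharomyces cerevisiae strains carrying tRNA-Arg(CCU) gene variants at the native locus, competed in YPD at 37°C for 24 hours. Fitness relative to wild type was worked out from changes in genotype frequencies. Genotypes needed ≥ 100 starting reads, and estimates < 0.5 were set to 0.5.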

Variant | yeast fitness
GUUCCGUUGGCGUAAUGGUAACGCGUCUCCCUCCUGAGGCGGAGACUGCGGGUUCGAGUCCCGUACGGAACG [A36G A40C A42G] | 0.768
GUUCCGUUGGCGUAAUGGUAACGCGUCUCCCUCCUGAGGUGAAGACUGCGGGUUCGAGUCCCGUACGGAACG [A36G A40U] | 0.938
GUUCCGUUGGCGUAAUGGUAACGCGUCUCCCUCCUGAGGAGCAGACUGCGGGUUCGAGUCCCGUACGGAACG [A36G A42C] | 0.976
GUUCCGUUGGCGUAAUGGUAACGCGUCUCCCUCCUGAGGAGCUGAAUGCGGGUUCGAGUCCCGUACGGAACG [A36G A42C A43U C46A] | 0.861
GUUCCGUUGGCGUAAUGGUAACGCGUCUCCCUCCUGAGGAGCAGACUGCGGGUUCGAGUCCCGUACGGUACG [A36G A42C A69U] | 0.744
GUUCCGUUGGCGUAAUGGUAACGCGUCUCCCUCCUGAGGAGCAGACUGCGGGUUCGAGUCCCGUACCGCACG [A36G A42C G67C A69C] | 0.559
GUUCCGUUGGCGUAAUGGUAACGCGUCUCCCUCCUGAGGAGCAGACUGCGGGUUCGAGUCCCGUACGCAACG [A36G A42C G68C] | 0.608
GUUCCGUUGGCGUAAUGGUAACGCGUCUCCCUCCUGAGGAGGAGACUGCGGGUUCGAGUCCCGUACGGAGCG [A36G A42G A70G] | 0.54
GUUCCGUUGGCGUAAUGGUAACGCGUCUCCCUCCUGAGGAGGAGAGUGCGGGUUCGAGUCCCGUACGGAACG [A36G A42G C46G] | 0.698
GUUCCGUUGGCGUAAUGGUAACGCGUCUCCCUCCUGAGGAGGAGAGUGCGGGUUCGAGUCCCGUACGCAACG [A36G A42G C46G G68C] | ≤ 0.5
GUUCCGUUGGCGUAAUGGUAACGCGUCUCCCUCCUGAGGAGGAGACUGCGGGUUAGAGUCCCGUACGGAACG [A36G A42G C55A] | ≤ 0.5
GUUCCGUUGGCGUAAUGGUAACGCGUCUCCCUCCUGAGGAGUAGACUGCGGGUUCGAGUCCCGUACGGAACG [A36G A42U] | 0.902
GUUCCGUUGGCGUAAUGGUAACGCGUCUCCCUCCUGAGGAGUAGACUGCGGGUUCGUGUCCCGUACGGAACG [A36G A42U A57U] | ≤ 0.5
GUUCCGUUGGCGUAAUGGUAACGCGUCUCCCUCCUGAGGAGUAGACUGCGGGCUCGAGUCCCGUACGGAACG [A36G A42U U53C] | ≤ 0.5
GUUCCGUUGGCGUAAUGGUAACGCGUCUCCCUCCUGAGGAGACGGCUGCGGGUUCGAGUCCCGUACGGAACG [A36G A43C A45G] | 0.906
GUUCCGUUGGCGUAAUGGUAACGCGUCUCCCUCCUGAGGAGACGACUGCGGGUUCGAGUCCCGCACGGAACG [A36G A43C U64C] | 0.687
GUUCCGUUGGCGUAAUGGUAACGCGUCUCCCUCCUGAGGAGAGGACUGCGGGUUCGAGUCCCGUACGGAACG [A36G A43G] | 0.975
GUUCCGUUGGCGUAAUGGUAACGCGUCUCCCUCCUGAGGAGAGGACUGCGGGUUCGAGUCCAGUACGGAACG [A36G A43G C62A] | 0.553
GUUCCGUUGGCGUAAUGGUAACGCGUCUCCCUCCUGAGGAGAUGACUGCGGGUUCGAGUCCCGUACGGAACG [A36G A43U] | 1.01

Variant | yeast fitness
GUUCCGUUGGCGUAAUGGUAACGCGUCUCCCUCCUGAGGAGAUGACUCCGGGUUCGAGUCCCGUACGGAACG [A36G A43U G48C] | 0.556
GUUCCGUUGGCGUAAUGGUAACGCGUCUCCCUCCUGAGGAGAAGCCUGCGGGUUCGAGUCCCGUACGGAACG [A36G A45C] | 1.01
GUUCCGUUGGCGUAAUGGUAACGCGUCUCCCUCCUGAGGAGAAGCCUGCGGGUUCGAGUCCCGUACGGUACG [A36G A45C A69U] | 0.806
GUUCCGUUGGCGUAAUGGUAACGCGUCUCCCUCCUGAGGAGAAGCCCACGGGUUCGAGUCCCGUACGGAACG [A36G A45C U47C G48A] | ≤ 0.5
GUUCCGUUGGCGUAAUGGUAACGCGUCUCCCUCCUGAGGAGAAGGCUGCGGGUUCGAGUCCCGUACGGAACG [A36G A45G] | 0.944
GUUCCGUUGGCGUAAUGGUAACGCGUCUCCCUCCUGAGGAGAAGGCUGCGGGUUCGAGUCCCGUUCGGAACG [A36G A45G A65U] | 0.54
GUUCCGUUGGCGUAAUGGUAACGCGUCUCCCUCCUGAGGAGAAGGCUGCGGGUUCGAGUCCCGUUCUGAACG [A36G A45G A65U G67U] | ≤ 0.5
GUUCCGUUGGCGUAAUGGUAACGCGUCUCCCUCCUGAGGAGAAGGCUGUGGGUUCGAGUCCCGUACGGAACG [A36G A45G C49U] | 0.578
GUUCCGUUGGCGUAAUGGUAACGCGUCUCCCUCCUGAGGAGAAGUCUGCGGGUUCGAGUCCCGUACGGAACG [A36G A45U] | 1.04
GUUCCGUUGGCGUAAUGGUAACGCGUCUCCCUCCUGAGGAGAAGUCUGCGGGUUCGAGUCCCGUUCGGAACG [A36G A45U A65U] | 0.572
GUUCCGUUGGCGUAAUGGUAACGCGUCUCCCUCCUGAGGAGAAGACUGCGGGUUCGCGUCCCGUACGGAACG [A36G A57C] | 0.645
GUUCCGUUGGCGUAAUGGUAACGCGUCUCCCUCCUGAGGAGAAGACUGCGGGUUCGCGUCCCGUUCGGAACG [A36G A57C A65U] | ≤ 0.5
GUUCCGUUGGCGUAAUGGUAACGCGUCUCCCUCCUGAGGAGAAGACUGCGGGUUCGGGUCCAGUACGGAACG [A36G A57G C62A] | 0.549
GUUCCGUUGGCGUAAUGGUAACGCGUCUCCCUCCUGAGGAGAAGACUGCGGGUUCGUGUCCCGUACGGAACG [A36G A57U] | 0.859
GUUCCGUUGGCGUAAUGGUAACGCGUCUCCCUCCUGAGGAGAAGACUGCGGGUUCGAGUCCCGUCCGGAACG [A36G A65C] | 0.9
GUUCCGUUGGCGUAAUGGUAACGCGUCUCCCUCCUGAGGAGAAGACUGCGGGUUCGAGUCCCGUCCGCAACG [A36G A65C G68C] | ≤ 0.5
GUUCCGUUGGCGUAAUGGUAACGCGUCUCCCUCCUGAGGAGAAGACUGCGGGUUCGAGUCCCGUGCGGAACG [A36G A65G] | 0.831
GUUCCGUUGGCGUAAUGGUAACGCGUCUCCCUCCUGAGGAGAAGACUGCGGGUUCGAGUCCCGUUCGGACCG [A36G A65U A70C] | 0.684

Source: the RNAGym collection of RNA variant scans (doi:10.1126/science.aae0568)
